Experimental data published in ChEMBL document CHEMBL1142492 (J Med Chem, 2008).

Legend:
[1] = molecular target: Phosphatidylinositol 4,5-bisphosphate 3-kinase catalytic subunit gamma isoform (Homo sapiens) (UniProt P48736); experiment: Inhibition of PIK3CG at 3 uM
[2] = molecular target: SRSF protein kinase 2 (Homo sapiens) (UniProt P78362); experiment: Inhibition of SRPK2 at 3 uM
[3] = molecular target: Serine/threonine-protein kinase 33 (Homo sapiens) (UniProt Q9BYT3); experiment: Inhibition of STK33 at 3 uM
[4] = molecular target: Serine/threonine-protein kinase TAO3 (Homo sapiens) (UniProt Q9H2K8); experiment: Inhibition of TAOK3 at 3 uM
[5] = molecular target: TGF-beta receptor type-1 (Homo sapiens) (UniProt P36897); experiment: Inhibition of TGFBR1 at 3 uM
[6] = molecular target: Non-receptor tyrosine-protein kinase TNK1 (Homo sapiens) (UniProt Q13470); experiment: Inhibition of TNK1 at 3 uM
Sequence of Non-receptor tyrosine-protein kinase TNK1 (Homo sapiens) (Q13470 whole entry): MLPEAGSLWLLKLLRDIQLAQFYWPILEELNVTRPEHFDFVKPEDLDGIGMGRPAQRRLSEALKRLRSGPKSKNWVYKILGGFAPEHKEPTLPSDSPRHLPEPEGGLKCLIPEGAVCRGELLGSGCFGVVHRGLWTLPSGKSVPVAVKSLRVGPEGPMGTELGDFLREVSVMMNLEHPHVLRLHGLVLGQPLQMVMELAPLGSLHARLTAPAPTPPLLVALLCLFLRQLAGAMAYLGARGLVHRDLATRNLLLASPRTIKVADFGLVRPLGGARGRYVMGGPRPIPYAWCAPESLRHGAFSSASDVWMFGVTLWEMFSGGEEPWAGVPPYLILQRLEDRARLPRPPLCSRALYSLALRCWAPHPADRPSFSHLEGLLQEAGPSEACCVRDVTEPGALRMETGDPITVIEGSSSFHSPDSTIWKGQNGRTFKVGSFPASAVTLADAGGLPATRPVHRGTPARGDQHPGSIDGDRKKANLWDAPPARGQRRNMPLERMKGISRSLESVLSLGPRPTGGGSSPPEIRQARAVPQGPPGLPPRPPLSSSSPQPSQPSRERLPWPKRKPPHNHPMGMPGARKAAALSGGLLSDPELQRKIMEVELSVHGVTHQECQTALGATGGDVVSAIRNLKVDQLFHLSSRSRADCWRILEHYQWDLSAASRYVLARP

[7] = molecular target: Epidermal growth factor receptor (Homo sapiens) (UniProt P04626+P00533+Q15303+P21860); experiment: Inhibition of EGFR L747-T751del,Sins mutant at 3 uM; format: protein assay
[8] = molecular target: LIM domain kinase 2 (Homo sapiens) (UniProt P53671); experiment: Inhibition of LIMK2 at 3 uM
[9] = system: eIF-2-alpha kinase GCN2 (Homo sapiens), Q9P2K8 [S808G]; experiment: Inhibition of GCN2 Kin.Dom.2,S808G mutant at 3 uM
[10] = molecular target: Mitogen-activated protein kinase kinase kinase 4 (Homo sapiens) (UniProt Q9Y6R4); experiment: Inhibition of MAP3K4 at 3 uM
[11] = molecular target: Dual specificity mitogen-activated protein kinase kinase 3 (Homo sapiens) (UniProt P46734); experiment: Inhibition of MEK3 at 3 uM
[12] = molecular target: Serine/threonine-protein kinase 26 (Homo sapiens) (UniProt Q9P289); experiment: Inhibition of MST4 at 3 uM
[13] = molecular target: Serine/threonine-protein kinase 38-like (Homo sapiens) (UniProt Q9Y2H1); experiment: Inhibition of NDR2 at 3 uM
[14] = molecular target: Protein kinase C theta type (Homo sapiens) (UniProt Q04759); experiment: Inhibition of PRKCQ at 3 uM
[15] = molecular target: Serine/threonine-protein kinase D3 (Homo sapiens) (UniProt O94806); experiment: Inhibition of PRKD3 at 3 uM
Sequence of Serine/threonine-protein kinase D3 (Homo sapiens) (O94806 whole entry): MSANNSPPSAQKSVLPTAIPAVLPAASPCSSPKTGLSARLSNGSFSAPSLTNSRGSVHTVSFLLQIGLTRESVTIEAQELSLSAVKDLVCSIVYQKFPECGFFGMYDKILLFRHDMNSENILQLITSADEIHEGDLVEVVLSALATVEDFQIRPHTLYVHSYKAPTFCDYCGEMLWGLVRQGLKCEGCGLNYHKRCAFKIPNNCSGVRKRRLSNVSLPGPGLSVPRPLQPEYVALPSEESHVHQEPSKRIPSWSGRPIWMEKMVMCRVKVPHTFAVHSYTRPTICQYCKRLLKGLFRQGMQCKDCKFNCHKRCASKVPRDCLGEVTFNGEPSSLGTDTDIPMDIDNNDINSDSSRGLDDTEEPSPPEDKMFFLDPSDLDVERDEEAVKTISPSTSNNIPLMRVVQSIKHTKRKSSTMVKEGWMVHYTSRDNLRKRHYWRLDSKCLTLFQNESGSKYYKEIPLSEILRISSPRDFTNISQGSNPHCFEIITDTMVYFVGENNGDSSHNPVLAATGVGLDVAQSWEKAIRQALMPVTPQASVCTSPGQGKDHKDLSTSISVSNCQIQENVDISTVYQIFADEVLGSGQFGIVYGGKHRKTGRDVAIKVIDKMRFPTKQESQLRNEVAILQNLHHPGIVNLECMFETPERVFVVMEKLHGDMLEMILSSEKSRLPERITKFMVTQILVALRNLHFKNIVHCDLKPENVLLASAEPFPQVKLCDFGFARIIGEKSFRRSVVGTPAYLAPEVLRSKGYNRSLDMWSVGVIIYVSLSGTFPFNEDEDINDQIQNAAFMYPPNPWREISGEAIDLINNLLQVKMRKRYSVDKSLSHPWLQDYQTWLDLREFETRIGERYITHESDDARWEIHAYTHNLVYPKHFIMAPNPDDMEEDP

[16] = molecular target: Focal adhesion kinase 1 (Homo sapiens) (UniProt Q05397); experiment: Inhibition of PTK2 at 3 uM
[17] = molecular target: Receptor-interacting serine/threonine-protein kinase 4 (Homo sapiens) (UniProt P57078); experiment: Inhibition of RIPK4 at 3 uM
[18] = molecular target: Phosphatidylinositol 4,5-bisphosphate 3-kinase catalytic subunit alpha isoform (Homo sapiens) (UniProt P42336); experiment: Inhibition of PIK3CA at 3 uM
Sequence of Phosphatidylinositol 4,5-bisphosphate 3-kinase catalytic subunit alpha isoform (Homo sapiens) (P42336 whole entry, canonical isoform): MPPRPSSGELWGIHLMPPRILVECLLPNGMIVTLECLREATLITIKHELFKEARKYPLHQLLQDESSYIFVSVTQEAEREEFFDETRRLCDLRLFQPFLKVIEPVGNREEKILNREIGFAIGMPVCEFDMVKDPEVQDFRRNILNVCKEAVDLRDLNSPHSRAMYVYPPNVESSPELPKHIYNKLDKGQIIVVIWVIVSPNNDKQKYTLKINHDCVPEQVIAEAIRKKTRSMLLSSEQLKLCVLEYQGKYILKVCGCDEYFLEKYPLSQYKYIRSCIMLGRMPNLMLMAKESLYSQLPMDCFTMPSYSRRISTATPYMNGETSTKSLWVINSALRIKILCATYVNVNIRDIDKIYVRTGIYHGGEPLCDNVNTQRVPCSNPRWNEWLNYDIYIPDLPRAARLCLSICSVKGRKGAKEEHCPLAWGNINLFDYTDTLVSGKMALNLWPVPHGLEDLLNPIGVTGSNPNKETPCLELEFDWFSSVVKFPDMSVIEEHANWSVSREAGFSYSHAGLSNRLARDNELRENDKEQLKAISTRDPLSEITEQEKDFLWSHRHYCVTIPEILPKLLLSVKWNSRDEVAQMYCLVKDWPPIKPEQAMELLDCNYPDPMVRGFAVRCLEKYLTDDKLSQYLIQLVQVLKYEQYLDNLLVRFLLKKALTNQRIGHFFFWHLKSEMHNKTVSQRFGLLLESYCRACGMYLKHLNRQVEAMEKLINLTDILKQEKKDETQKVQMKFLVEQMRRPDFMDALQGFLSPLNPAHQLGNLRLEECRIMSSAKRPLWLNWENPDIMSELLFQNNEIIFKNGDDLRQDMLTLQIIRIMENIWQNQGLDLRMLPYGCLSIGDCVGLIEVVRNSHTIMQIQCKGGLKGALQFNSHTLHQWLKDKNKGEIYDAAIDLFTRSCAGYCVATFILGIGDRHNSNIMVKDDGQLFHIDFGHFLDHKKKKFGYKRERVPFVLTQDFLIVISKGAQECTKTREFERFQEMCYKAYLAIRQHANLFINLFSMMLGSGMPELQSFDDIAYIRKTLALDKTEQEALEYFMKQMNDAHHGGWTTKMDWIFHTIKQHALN

[19] = molecular target: Tyrosine-protein kinase ZAP-70 (Homo sapiens) (UniProt P43403); experiment: Inhibition of ZAP70 at 3 uM
[20] = Volume of distribution in Sprague-Dawley rat at 1 mg/kg, iv; conditions: in vivo
[21] = Clearance in Sprague-Dawley rat at 1 mg/kg, iv; conditions: in vivo
[22] = Inhibition of myosin light chain bisphosphorylation in rat A7r5 cells after 1 hr
[23] = molecular target: Adenosine receptor A2a (Homo sapiens) (UniProt P29274); experiment: Inhibition of human adenosine A2A receptor at 3 uM
How it was run: (§1)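 Counter-screen binding/enzyme panel at single 3 μM, n=2; results as percent inhibition. Species per target as listed (rat NMDA, GABAA sites; human receptors, transporters; rabbit ACE).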

[24] = molecular target: Alpha-1A adrenergic receptor (Rattus norvegicus) (UniProt P43140); experiment: Inhibition of rat adrenergic alpha1A receptor at 3 uM
[25] = molecular target: B1 bradykinin receptor (Homo sapiens) (UniProt P46663); experiment: Inhibition of human bradykinin B1 receptor at 3 uM; how it was run: as §1
Sequence of B1 bradykinin receptor (Homo sapiens) (P46663 whole entry): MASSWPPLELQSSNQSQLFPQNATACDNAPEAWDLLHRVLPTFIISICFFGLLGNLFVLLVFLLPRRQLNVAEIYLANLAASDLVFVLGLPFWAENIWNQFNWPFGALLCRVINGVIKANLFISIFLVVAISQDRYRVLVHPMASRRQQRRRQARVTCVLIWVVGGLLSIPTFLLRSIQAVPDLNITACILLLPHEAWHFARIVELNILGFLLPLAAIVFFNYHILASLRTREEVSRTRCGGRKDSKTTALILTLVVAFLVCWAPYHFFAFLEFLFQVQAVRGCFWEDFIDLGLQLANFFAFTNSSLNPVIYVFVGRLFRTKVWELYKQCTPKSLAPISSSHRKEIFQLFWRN

[26] = molecular target: D(1A) dopamine receptor (Homo sapiens) (UniProt P21728); experiment: Inhibition of human dopamine D1 receptor at 3 uM
[27] = molecular target: D(2) dopamine receptor (Homo sapiens) (UniProt P14416); experiment: Inhibition of human dopamine D2S receptor at 3 uM; how it was run: as §1
Sequence of D(2) dopamine receptor (Homo sapiens) (P14416 whole entry): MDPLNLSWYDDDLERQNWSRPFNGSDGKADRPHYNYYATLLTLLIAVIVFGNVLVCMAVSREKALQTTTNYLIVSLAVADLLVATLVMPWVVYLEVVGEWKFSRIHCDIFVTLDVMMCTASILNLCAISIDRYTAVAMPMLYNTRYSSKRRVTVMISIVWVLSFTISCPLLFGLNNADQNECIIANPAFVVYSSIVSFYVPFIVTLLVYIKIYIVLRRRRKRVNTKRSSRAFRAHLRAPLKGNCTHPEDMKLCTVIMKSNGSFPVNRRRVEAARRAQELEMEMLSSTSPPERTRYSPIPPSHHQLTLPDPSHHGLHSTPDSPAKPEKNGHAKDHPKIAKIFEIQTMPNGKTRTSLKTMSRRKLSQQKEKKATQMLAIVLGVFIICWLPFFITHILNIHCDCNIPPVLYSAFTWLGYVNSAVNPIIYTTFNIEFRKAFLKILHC

[28] = molecular target: Estrogen receptor (Homo sapiens) (UniProt P03372); experiment: Inhibition of human ERalpha at 3 uM; how it was run: as §1
[29] = molecular target: Cysteinyl leukotriene receptor 1 (Homo sapiens) (UniProt Q9Y271); experiment: Inhibition of human CysLT1 receptor at 3 uM
Sequence of Cysteinyl leukotriene receptor 1 (Homo sapiens) (Q9Y271 whole entry): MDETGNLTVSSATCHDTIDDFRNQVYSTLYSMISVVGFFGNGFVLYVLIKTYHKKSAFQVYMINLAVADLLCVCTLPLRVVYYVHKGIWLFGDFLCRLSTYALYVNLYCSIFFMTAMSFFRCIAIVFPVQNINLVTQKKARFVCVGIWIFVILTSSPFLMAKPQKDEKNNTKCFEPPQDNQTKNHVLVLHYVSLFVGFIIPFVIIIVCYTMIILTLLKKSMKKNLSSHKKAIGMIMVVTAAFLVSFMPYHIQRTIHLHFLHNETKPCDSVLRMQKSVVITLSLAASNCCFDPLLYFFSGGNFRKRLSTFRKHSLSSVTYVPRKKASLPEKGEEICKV

[30] = molecular target: Muscarinic acetylcholine receptor M1 (Homo sapiens) (UniProt P11229); experiment: Inhibition of human muscarinic M1 receptor at 3 uM; how it was run: as §1
Sequence of Muscarinic acetylcholine receptor M1 (Homo sapiens) (P11229 whole entry): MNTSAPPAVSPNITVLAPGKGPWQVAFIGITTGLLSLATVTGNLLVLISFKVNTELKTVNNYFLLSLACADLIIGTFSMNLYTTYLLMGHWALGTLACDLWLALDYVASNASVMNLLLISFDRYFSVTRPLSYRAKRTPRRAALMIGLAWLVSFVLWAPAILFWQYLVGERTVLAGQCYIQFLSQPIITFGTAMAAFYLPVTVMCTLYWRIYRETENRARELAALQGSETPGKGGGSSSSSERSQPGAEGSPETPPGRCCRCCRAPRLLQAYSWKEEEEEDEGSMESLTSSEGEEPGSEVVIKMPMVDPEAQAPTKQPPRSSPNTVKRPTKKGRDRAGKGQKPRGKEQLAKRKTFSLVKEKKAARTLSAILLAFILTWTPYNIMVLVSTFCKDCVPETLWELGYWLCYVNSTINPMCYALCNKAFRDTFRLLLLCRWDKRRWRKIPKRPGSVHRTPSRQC

[31] = molecular target: Neuropeptide Y receptor type 1 (Homo sapiens) (UniProt P25929); experiment: Inhibition of human neuropeptide Y Y1 receptor at 3 uM; how it was run: as §1
[32] = molecular target: Tyrosine-protein kinase ABL1 (Homo sapiens) (UniProt P00519); experiment: Inhibition of ABL1 at 3 uM
[33] = system: Tyrosine-protein kinase ABL1 (Homo sapiens), P00519 [E255K]; experiment: Inhibition of ABL1E255K mutant at 3 uM
[34] = system: Tyrosine-protein kinase ABL1 (Homo sapiens), P00519 [H396P]; experiment: Inhibition of ABL1 H396P mutant at 3 uM
[35] = system: Tyrosine-protein kinase ABL1 (Homo sapiens), P00519 [M351T]; experiment: Inhibition of ABL1 M351T mutant at 3 uM
[36] = molecular target: Cyclin-dependent kinase 9 (Homo sapiens) (UniProt P50750); experiment: Inhibition of CDK9 at 3 uM
[37] = molecular target: Activin receptor type-1-like (Homo sapiens) (UniProt P37023); experiment: Inhibition of ACVRL1 at 3 uM
[38] = molecular target: Cytoplasmic tyrosine-protein kinase BMX (Homo sapiens) (UniProt P51813); experiment: Inhibition of BMX at 3 uM
[39] = molecular target: Serine/threonine-protein kinase Chk2 (Homo sapiens) (UniProt O96017); experiment: Inhibition of CHEK2 at 3 uM
Sequence of Serine/threonine-protein kinase Chk2 (Homo sapiens) (O96017 whole entry): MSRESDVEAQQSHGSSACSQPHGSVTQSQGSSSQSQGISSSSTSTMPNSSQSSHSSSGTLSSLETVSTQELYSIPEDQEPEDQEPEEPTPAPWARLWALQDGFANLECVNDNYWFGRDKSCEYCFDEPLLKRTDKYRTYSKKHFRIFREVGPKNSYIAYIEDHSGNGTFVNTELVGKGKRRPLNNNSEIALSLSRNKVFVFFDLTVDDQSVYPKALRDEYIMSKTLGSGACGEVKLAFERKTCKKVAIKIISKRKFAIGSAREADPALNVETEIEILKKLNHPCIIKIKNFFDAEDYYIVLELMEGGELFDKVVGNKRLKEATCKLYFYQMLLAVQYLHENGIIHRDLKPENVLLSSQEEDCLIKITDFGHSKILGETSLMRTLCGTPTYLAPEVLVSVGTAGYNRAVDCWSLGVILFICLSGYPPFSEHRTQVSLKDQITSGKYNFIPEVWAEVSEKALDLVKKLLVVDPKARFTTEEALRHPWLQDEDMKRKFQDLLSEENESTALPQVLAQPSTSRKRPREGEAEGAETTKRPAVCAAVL

[40] = molecular target: Citron Rho-interacting kinase (Homo sapiens) (UniProt O14578); experiment: Inhibition of CIT at 3 uM
[41] = molecular target: 5-hydroxytryptamine receptor 1A (Homo sapiens) (UniProt P08908); experiment: Inhibition of human 5HT1A receptor at 3 uM; how it was run: as §1
[42] = molecular target: Sodium-dependent serotonin transporter (Homo sapiens) (UniProt P31645); experiment: Inhibition of human SERT at 3 uM
[43] = molecular target: Discoidin domain-containing receptor 2 (Homo sapiens) (UniProt Q16832); experiment: Inhibition of DDR2 at 3 uM
[44] = molecular target: Myotonin-protein kinase (Homo sapiens) (UniProt Q09013); experiment: Inhibition of DMPK at 3 uM
[45] = molecular target: Serine/threonine-protein kinase MRCK alpha (Homo sapiens) (UniProt Q5VT25); conditions: 3 uM
Sus scrofa = species: Sus scrofa; conditions: 25 uM
Mus musculus = species: Mus musculus; conditions: 3 uM

CN(C)CCOc1cc(-c2cn[nH]c2)ccc1NC(=O)C1COc2ccccc2O1 (configuration not stated) [SR-3677]
inhibition [1]: < 10% | inhibition [2]: < 10% | inhibition [3]: < 10% | inhibition [4]: < 10% | inhibition [5]: < 10% | inhibition [6]: < 10% | inhibition [7]: < 10% | inhibition [8]: < 10% | inhibition [9]: < 10% | inhibition [10]: < 10% | inhibition [11]: < 10% | inhibition [12]: < 10% | inhibition [13]: < 10% | inhibition [14]: < 10% | inhibition [15]: < 10% | inhibition [16]: < 10% | inhibition [17]: < 10% | inhibition [18]: < 10% | inhibition [19]: < 10% | Vd [20]: 3 L/kg | clearance [21]: 61 mL/min/kg | IC50 [22]: 3.5 nM | inhibition [23]: 5% | inhibition [24]: 53% | inhibition [25]: -3% | inhibition [26]: 17% | inhibition [27]: 6% | inhibition [28]: -2% | inhibition [29]: 0% | inhibition [30]: 6% | inhibition [31]: -8% | inhibition [32]: < 10% | inhibition [33]: < 10% | inhibition [34]: < 10% | inhibition [35]: < 10% | inhibition [36]: < 10% | inhibition [37]: < 10% | inhibition [38]: < 10% | inhibition [39]: < 10% | inhibition [40]: < 10% | inhibition [41]: 6% | inhibition [42]: 3% | inhibition [43]: < 10% | inhibition [44]: < 10% | inhibition [45]: < 10% | inhibition (Sus scrofa): 90% | inhibition (Mus musculus): -2%
